Assay results taken from paper PMC4725056 (Nature chemistry, 2015).

Legend:
Type in all cases: cell-based, human
[1] = test system: H1299 cells; experiment: Lipid biosynthesis; conditions: 10 μM compound C together with DC_AC50
[2] = test system: lung cancer H1299 cells; experiment: Cell proliferation; conditions: DC_AC50 (10 μM)
[3] = test system: p-AMPK and p-ACC1 in H1299 cells; experiment: AMPK and ACC1 phosphorylation; conditions: together with DC_AC50 (10 μM), 12 hours
[4] = test system: H1299 cells; experiment: Total cellular copper content by inductively coupled plasma mass spectrometry; conditions: copper chelator control
Method in brief: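 Total cellular copper in H1299 cells measured by inductively coupled plasma mass spectrometry after test-compound treatment; tetrathiomolybdate served as the copper-chelator control.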

[5] = test system: H1299 cells; experiment: Measurement of ROS production; conditions: pretreated with 1 mM or 3 mM NAC for one hour, followed by 5 μM DC_AC50 for 12 hours

Compound	rescue of lipid biosynthesis reduced by DC_AC50 [1]	rescue of cell-proliferation inhibition by DC_AC50 [2]	rescue of DC_AC50-induced AMPK and ACC1 phosphorylation [3]	decrease of the total cellular copper content [4]	rescue of DC_AC50-induced ROS increase [5]
c1cc(-c2cnn3cc(-c4ccc(OCCN5CCCCC5)cc4)cnc23)ccn1 [compound C]	recovered	partially rescued	almost completely reversed	–	–
[SH-].[SH-].[S]=[Mo]=[S] [TM, tetrathiomolybdate]	–	–	–	~40%	–
CC(=O)N[C@@H](CS)C(=O)O [NAC, N-acetyl-L-cysteine]	–	partially rescued	failed to rescue	–	rescued almost completely
